According to ChEMBL document CHEMBL1149149, “Design, synthesis, and biological activity of 1,3-disubstituted ureas as potent inhibitors of the soluble epoxide hydrolase of increased water solubility” (J Med Chem, 2004):
≈ marks a conversion by molar mass, not a printed value.

Columns and labels:
[1] = target: T1, Bifunctional epoxide hydrolase 2 (Mus musculus) (UniProt P34914); experiment: Tested for 90 % inhibitory concentration against mouse soluble epoxide hydrolase (sEH)
T1 sequence (whole entry): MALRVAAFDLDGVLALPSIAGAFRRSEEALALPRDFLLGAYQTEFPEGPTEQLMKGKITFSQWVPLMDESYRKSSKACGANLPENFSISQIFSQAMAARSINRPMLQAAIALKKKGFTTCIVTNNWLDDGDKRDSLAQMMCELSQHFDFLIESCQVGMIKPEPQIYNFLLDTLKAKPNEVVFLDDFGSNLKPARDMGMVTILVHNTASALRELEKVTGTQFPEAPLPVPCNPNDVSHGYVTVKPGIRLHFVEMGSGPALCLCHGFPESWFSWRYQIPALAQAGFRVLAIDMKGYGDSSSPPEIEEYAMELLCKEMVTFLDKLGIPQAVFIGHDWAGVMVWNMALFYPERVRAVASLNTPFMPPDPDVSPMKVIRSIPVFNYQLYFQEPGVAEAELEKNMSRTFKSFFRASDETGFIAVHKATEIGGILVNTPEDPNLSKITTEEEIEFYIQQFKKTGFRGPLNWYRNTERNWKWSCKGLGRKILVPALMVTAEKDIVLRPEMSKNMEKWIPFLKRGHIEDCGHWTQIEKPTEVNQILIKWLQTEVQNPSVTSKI
In short: (§1)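 Recombinant sEH (human for line 1, mouse for line 2) expressed in baculovirus and affinity-purified to ≥97%. Enzyme was preincubated with inhibitor for 5 min at 30 °C in 0.1 M sodium phosphate, pH 7.4, with 0.1 mg/mL BSA. Racemic 4-nitrophenyl-trans-2,3-epoxy-3-phenylpropyl carbonate (40 µM) was then added, and 4-nitrophenolate was read at 405 nm for 1 min at 30 °C. Assays were run in triplicate.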

[2] = target: T2, Bifunctional epoxide hydrolase 2 (Homo sapiens) (UniProt P34913); experiment: Tested for 90 % inhibitory concentration against human soluble epoxide hydrolase (sEH); in short: as §1
T2 sequence (whole entry): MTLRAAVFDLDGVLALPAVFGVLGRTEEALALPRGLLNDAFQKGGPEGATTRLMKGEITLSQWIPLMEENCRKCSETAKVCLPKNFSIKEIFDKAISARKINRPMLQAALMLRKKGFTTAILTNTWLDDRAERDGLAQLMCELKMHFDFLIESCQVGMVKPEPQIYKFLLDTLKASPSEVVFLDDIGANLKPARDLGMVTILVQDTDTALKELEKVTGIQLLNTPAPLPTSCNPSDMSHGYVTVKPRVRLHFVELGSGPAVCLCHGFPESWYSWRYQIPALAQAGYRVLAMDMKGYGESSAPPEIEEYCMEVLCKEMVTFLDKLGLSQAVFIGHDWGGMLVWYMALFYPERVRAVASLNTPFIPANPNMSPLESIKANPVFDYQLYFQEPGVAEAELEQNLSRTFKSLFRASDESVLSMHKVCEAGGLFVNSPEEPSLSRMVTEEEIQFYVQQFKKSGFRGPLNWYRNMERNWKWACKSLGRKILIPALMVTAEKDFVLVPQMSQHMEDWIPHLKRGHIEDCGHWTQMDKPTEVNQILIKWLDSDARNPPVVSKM

[3] = target: T3, Bifunctional epoxide hydrolase 2 (Mus musculus, UniProt P34914); experiment: Tested for 50 % inhibitory concentration against mouse soluble epoxide hydrolase (sEH)
T3 sequence (P34914 whole entry): T1 sequence (whole entry)
In short: (§2)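 Recombinant sEH was expressed in baculovirus and affinity-purified to at least 97% purity. Enzyme was preincubated with inhibitor for 5 min at 30 °C in 0.1 M sodium phosphate, pH 7.4, with 0.1 mg/mL BSA. Racemic 4-nitrophenyl-trans-2,3-epoxy-3-phenylpropyl carbonate was the substrate (40 µM). 4-Nitrophenolate was read at 405 nm for 1 min. Run in triplicate; IC50 from regression of at least five points.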

[4] = target: T4, Bifunctional epoxide hydrolase 2 (Homo sapiens, UniProt P34913); experiment: Tested for 50 % inhibitory concentration against human soluble epoxide hydrolase (sEH); in short: as §2
T4 sequence (P34913 whole entry): T2 sequence (whole entry)

[5] = Partition coefficient (logP); format: physicochemical; conditions: octanol/water
In short: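 Compound dissolved in buffer-saturated octanol, then mixed with octanol-saturated 0.1 M sodium phosphate buffer, pH 7.4. Shaken 24 h at 23 ± 1.5 °C and centrifuged 5 min at 200g. Each phase was quantified by LC-MS/MS, and log P was taken as log [octanol]/[water]. Triplicate analyses.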

[6] = Solubility in sodium phosphate buffer (0.1 M, pH 7.4) at 25 degrees C was determined

Compound | IC90 [1] [nM] | IC90 [2] [nM] | IC50 [3] [nM] | IC50 [4] [nM] | also measured
CCOC(=O)CCCCCCCCCCCOC(=O)CCCNC(=O)NC12CC3CC(CC(C3)C1)C2 | 630 | 1800 |  |  | 
CC(C)=CCCC(C)CCOC(=O)CCCNC(=O)NC12CC3CC(CC(C3)C1)C2 (configuration not stated) |  |  | 50 | 110 | 
O=C(O)CNC(=O)NC1CCCCC1 |  |  | > 500000 | > 500000 | 
CCOC(=O)CCCCCCCCCOC(=O)CCCNC(=O)NC12CC3CC(CC(C3)C1)C2 | 260 | 680 |  |  | 
CCOC(=O)CCCCCCCCCCOC(=O)CCCNC(=O)NC12CC3CC(CC(C3)C1)C2 | 350 | 1200 |  |  | 
CCOC(=O)CCCOC(=O)CCCNC(=O)NC12CC3CC(CC(C3)C1)C2 | 160 | 5000 |  |  | 
O=C(O)CCCNC(=O)NC12CC3CC(CC(C3)C1)C2 |  |  | 22000 | 37000 | logP [5]: 0.14; solubility ([6]; sodium phosphate buffer): 7.06 µg/mL (≈ 25.2 µM)
CCOC(=O)CCCCOC(=O)CCCNC(=O)NC12CC3CC(CC(C3)C1)C2 | 100 | 1500 |  |  | 
CCOC(=O)Cc1ccc(OC(=O)CCCNC(=O)NC23CC4CC(CC(C4)C2)C3)cc1 |  |  | 50 | 140 | 
CCCCCCCCCCNC(=O)NC1CCCCC1 |  |  |  |  | logP [5]: 5.44; solubility ([6]; buffer): 0.44 µg/mL (≈ 1.56 µM)
CCCCCOC(=O)CCCNC(=O)NC12CC3CC(CC(C3)C1)C2 |  |  |  |  | solubility ([6]; sodium phosphate buffer): 1.69 µg/mL (≈ 4.82 µM)
CCCCCOC(=O)CCCNC(=O)NC1CCCCC1 |  |  |  |  | logP [5]: 0.82; solubility [6]: 1.51 µg/mL (≈ 5.06 µM)
O=C(NCCCCCO)NC1CCCCC1 |  |  | 90000 | 253000 | 
CCOC(=O)c1ccc(COC(=O)CCCNC(=O)NC23CC4CC(CC(C4)C2)C3)cc1 |  |  | 50 | 100 | 
COCCCNC(=O)NC1CCCCC1 |  |  | 330 | 6200 | 
CCOC(=O)CCCCCCCOC(=O)CCCNC(=O)NC12CC3CC(CC(C3)C1)C2 | 160 | 720 |  |  | 
CCOC(=O)COC(=O)CCCNC(=O)NC12CC3CC(CC(C3)C1)C2 | 110 | 9000 |  |  | 
CCCCCCC(=O)NCCNC(=O)Nc1cccc(Cl)c1 |  |  |  | > 100000 | 
O=C(NCCCO)NC1CCCCC1 |  |  | > 500000 | > 500000 | 
CCOC(=O)CCOC(=O)CCCNC(=O)NC12CC3CC(CC(C3)C1)C2 | 630 | 9000 |  |  | 
CCCCCOC(=O)NCCNC(=O)Nc1cccc(Cl)c1 |  |  |  | > 100000 | 
COC(=O)CCCNC(=O)NC12CC3CC(CC(C3)C1)C2 |  |  | 100 | 1600 | logP [5]: 0.18; solubility ([6]; sodium phosphate buffer): 1.6 µg/mL (≈ 5.43 µM)
CCCCCCCCCCNC(=O)NC12CC3CC(CC(C3)C1)C2 |  |  |  |  | logP [5]: 5.25; solubility ([6]; sodium phosphate buffer): 0.62 µg/mL (≈ 1.85 µM)
CCOC(=O)/C=C/c1ccc(OC(=O)CCCNC(=O)NC23CC4CC(CC(C4)C2)C3)cc1 |  |  | 50 | 200 | 
CCCCCNC(=O)NCCNC(=O)Nc1cccc(Cl)c1 |  |  |  | > 100000 | 
CCCCCCC(O)CCCNC(=O)Nc1cccc(Cl)c1 (configuration not stated) |  |  | 140 | 3100 | 
